Results on 21 compounds are retold here after ChEMBL document CHEMBL1914393, “Chemical scaffolds with structural similarities to siderophores of nonribosomal peptide-polyketide origin as novel antimicrobials against Mycobacterium tuberculosis and Yersinia pestis” (Bioorg Med Chem Lett, 2011).

Structures are written as SMILES. pIC50: −log10 of the molar value. Converted amounts (≈) assume the structure as drawn. The source made the active and inactive calls. Some results are limits rather than exact numbers.

As usually defined, the pIC50 is the negative decadic logarithm of the IC50, by convention in mol/L. Low values mean a large IC50, high ones a small IC50. One may read the MIC90 as the lowest concentration that inhibits either 90% of growth or 90% of the strains tested, depending on the study. A higher MIC90 goes with lower susceptibility.

Test [1] concerns Yersinia pestis. The test is described as follows: Antimicrobial activity against Yersinia pestis KIM6-2082.1+ in PMHD medium supplemented with 100 uM FeCl3 after 26 hrs by spectrophotometric analysis. Type of test: functional, organism-based.
The test system of test [2] is Yersinia pestis. The test is described as follows: Antimicrobial activity against Yersinia pestis KIM6-2082.1+ in PMHD medium after 26 hrs by spectrophotometric analysis. Format: functional, organism-based.
In test [3] the test system is Mycobacterium tuberculosis. The test is described as follows: Antimicrobial activity against Mycobacterium tuberculosis H37Rv in GASTD medium supplemented with 100 uM FeCl3 after 10 days by spectrophotometric analysis. Type of test: functional, organism-based. Conditions: 240 h. Put shortly:
(§1)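 Virulent H37Rv, twofold microdilution in iron-limiting GASTD or GASTD plus 100 μM FeCl3, started at OD600 0.001 from deferrated stocks. Compounds were added in DMSO (0.5% final) up to 500 μM or the solubility limit. Cultures sat stationary for 10 days at 37 °C, read at OD600. IC50 from sigmoidal fits to triplicates; MIC90 is the lowest concentration giving ≥90% inhibition versus DMSO controls. Ratios are +Fe/GASTD.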

Test [4] deals with Mycobacterium tuberculosis. Kind of test: Antimicrobial activity against Mycobacterium tuberculosis H37Rv in GASTD medium after 10 days by spectrophotometric analysis. The settings on record: 240 h. Type of test: functional, organism-based. Put shortly: as §1
Test [5] deals with Mycobacterium tuberculosis. The test is described as follows: Ratio of IC50 for Mycobacterium tuberculosis H37Rv in GASTD medium supplemented with 100 uM FeCl3 to IC50 for Mycobacterium tuberculosis H37Rv in Fe-deficient GASTD medium. Type of test: functional. A digest of the protocol:
as §1

Test [6] deals with Mycobacterium tuberculosis. The test is described as follows: Bactericidal activity against Mycobacterium tuberculosis H37Rv in GASTD medium at 2 times MIC after 30 days by colony counting. Type of test: functional, organism-based. A digest of the protocol: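 Duplicate GASTD cultures were treated and incubated as in the growth assay (37 °C, 10 days), then serial 10-fold dilutions were plated on Middlebrook 7H11. Colonies were counted after 30 days at 37 °C and reported as CFU/mL. Bactericidal was defined as >99% killing relative to inoculum.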

In test [7] the test system is Mycobacterium tuberculosis. The test is described as follows: Ratio of MIC90 for Mycobacterium tuberculosis H37Rv in GASTD medium supplemented with 100 uM FeCl3 to MIC90 for Mycobacterium tuberculosis H37Rv in Fe-deficient GASTD medium. Format: functional. A digest of the protocol:
as §1

The subject of test [8] is Yersinia pestis. The test is described as follows: Ratio of IC50 for Yersinia pestis KIM6-2082.1+ in PMHD medium supplemented with 100 uM FeCl3 to IC50 for Yersinia pestis KIM6-2082.1+ in Fe-deficient PMHD medium. Format: functional.

Consider `C/C(=N\NC(=O)NO)c1ccccc1O`, for which the pIC50 in test [1] is below 5.70; in test [2], below 5.40; in test [3], below 5.10; in test [4], below 5.10. For the same compound, the MIC90 was above 2 µM in test [1], above 4 µM in test [2], above 8 µM in test [3] and above 8 µM in test [4].

With `NNC(=O)c1ccncc1` [ISONIAZID], the “Ratio IC50” value in test [5] was 1. In addition, in test [3], the pIC50 was 7.05 and the MIC90 was found to be 0.2 µM (≈ 0.0274 µg/mL). In test [4], this compound gave a pIC50 of 7.15 and an MIC90 of 0.2 µM (≈ 0.0274 µg/mL). Besides, in test [6], the result was Active. In addition, in test [7], the Ratio is recorded as 1.

For `O=C(c1ccncc1)N1N=C(c2ccccc2O)C[C@H]1c1ccc(O)cc1`, the pIC50 in test [1] is below 5.10; in test [2] it was below 5.10; in test [3], below 5.40; in test [4] it was below 5.10. Moreover, the MIC90 in test [1] was above 8 µM; in test [2], above 8 µM; in test [3], above 4 µM; in test [4] it was above 8 µM.

Take `Cc1ccc(S(=O)(=O)N2N=C(c3ccccc3O)C[C@H]2c2ccccc2O)cc1`: the pIC50 in test [1] was below 4.80; in test [2], below 4.51; in test [3] it was below 4.51; in test [4], below 4.20. In addition, the MIC90 in test [1] was above 16 µM; in test [2], above 31 µM; in test [3], above 31 µM; in test [4] it was above 63 µM.

As for `NC(=O)N1N=C(c2ccccc2O)C[C@H]1c1ccc(O)cc1`, the pIC50 was below 4.51 in test [1], below 4.51 in test [2], below 4.49 in test [3] and below 4.20 in test [4]. The MIC90 in test [1] was above 31 µM; in test [2], above 31 µM; in test [3], above 63 µM; in test [4], above 63 µM.

`N=C(NO)N/N=C/c1ccc(O)cc1`: the “Ratio IC50” value in test [5] amounted to 1. Besides, the pIC50 in test [1] is below 3.30; in test [2], below 3.30; in test [3], 4.37; in test [4] it was 4.37. For the same compound, the MIC90 in test [1] was above 500 µM; in test [2], above 500 µM; in test [3] it was 132 µM (≈ 25.6 µg/mL); in test [4], 222 µM (≈ 43.1 µg/mL). In test [6], the outcome was Active. Also, in test [7], the Ratio worked out at 1.

Take `CC(=O)N1N=C(c2ccccc2O)C[C@H]1c1ccc(O)cc1`: the pIC50 is below 4.80 in test [1], below 4.80 in test [2], below 5.10 in test [3] and below 5.10 in test [4]. In addition, the MIC90 in test [1] is above 16 µM; in test [2], above 16 µM; in test [3], above 8 µM; in test [4], above 8 µM.

In the case of `O=C(NO)N1N=C(c2ccccc2O)C[C@H]1c1ccccc1O`, the pIC50 was below 4.51 in test [1], 5.10 in test [2], below 4.49 in test [3] and 4.27 in test [4]. The MIC90 in test [1] was above 31 µM; in test [2] it was above 31 µM; in test [3], above 31 µM; in test [4], above 63 µM. In test [8], the “Ratio IC50” value is given as above 4.

Take `NC(=O)N1N=C(c2ccccc2O)C[C@H]1c1ccccc1O`: in test [5], the “Ratio IC50” value is recorded as 1. The pIC50 in test [1] is below 3.60; in test [2] it was below 3.60; in test [3], 4.19; in test [4], 4.11. The MIC90 in test [1] was above 250 µM; in test [2], above 250 µM; in test [3], 104 µM (≈ 30.9 µg/mL); in test [4], 208 µM (≈ 61.8 µg/mL). For the same compound, in test [6], the outcome was Active. Further, the Ratio in test [7] is recorded as 0.5.

For `O=S(=O)(c1ccccc1)N1N=C(c2ccccc2O)C[C@H]1c1ccc(O)cc1`, the pIC50 in test [1] was below 4.51; in test [2], below 4.80; in test [3] it was below 4.51; in test [4], below 4.20. For the same compound, the MIC90 in test [1] was above 31 µM; in test [2], above 16 µM; in test [3] it was above 31 µM; in test [4], above 63 µM.

As to `Cc1ccc(S(=O)(=O)N2N=C(c3ccccc3O)C[C@H]2c2ccc(O)cc2)cc1`, the pIC50 in test [1] is below 4.80; in test [2], below 4.51; in test [3], below 4.51; in test [4] it was below 4.20. The MIC90 is above 16 µM in test [1], above 31 µM in test [2], above 31 µM in test [3] and above 63 µM in test [4].

As to `O=S(=O)(c1ccccc1)N1N=C(c2ccccc2O)C[C@H]1c1ccccc1O`, the negative logarithm of the IC50 (pIC50) in test [1] was below 4.51; in test [2], 5.10; in test [3], below 4.80; in test [4], below 4.20. The MIC90 in test [1] is above 31 µM; in test [2] it was above 31 µM; in test [3], above 31 µM; in test [4], above 63 µM. Further, the “Ratio IC50” value in test [8] was above 4.

Take `O=C(c1ccccc1)N1N=C(c2ccccc2O)C[C@H]1c1ccccc1O`: in test [5], the “Ratio IC50” value stood at 1. Further, the pIC50 in test [1] is below 4.20; in test [2], below 4.51; in test [3] it was 4.01; in test [4], 4.08. Also, the MIC90 in test [1] is above 63 µM; in test [2] it was above 31 µM; in test [3] it was above 500 µM; in test [4], above 500 µM.

As to `CC(=O)N1N=C(c2ccccc2O)C[C@H]1c1ccccc1O`, the pIC50 is below 4.51 in test [1], below 4.51 in test [2], below 4.80 in test [3] and below 4.51 in test [4]. Besides, the MIC90 in test [1] was above 31 µM; in test [2], above 31 µM; in test [3] it was above 16 µM; in test [4] it was above 32 µM.

For the compound `N=C(N)N1N=C(c2ccccc2O)C[C@H]1c1ccc(O)cc1`, the “Ratio IC50” value in test [5] is on record as 1. For the same compound, the pIC50 in test [1] is below 4.20; in test [2] it was below 3.90; in test [3] it was 4.59; in test [4], 4.51. The MIC90 is above 63 µM in test [1], above 125 µM in test [2], 76 µM (≈ 22.5 µg/mL) in test [3] and 125 µM (≈ 37 µg/mL) in test [4]. The outcome in test [6] was Active. Moreover, the Ratio in test [7] is 1.

With `O=C(c1ccncc1)N1N=C(c2ccccc2O)C[C@H]1c1ccccc1O`, in test [5], the “Ratio IC50” value turned out to be 1. Further, the pIC50 in test [1] was below 4.80; in test [2] it was below 4.80; in test [3], 5.10; in test [4], 5.10. Moreover, the MIC90 in test [1] was above 16 µM; in test [2], above 16 µM; in test [3], 16 µM (≈ 5.75 µg/mL); in test [4], 16 µM (≈ 5.75 µg/mL). In addition, the outcome in test [6] was Active. Also, the Ratio in test [7] is 1.

In the case of `O=C(NO)N/N=C/c1ccccc1O`, the pIC50 was below 5.40 in test [1], below 4.80 in test [2], below 4.80 in test [3] and below 4.80 in test [4]. Besides, the MIC90 in test [1] was above 4 µM; in test [2], above 16 µM; in test [3], above 16 µM; in test [4] it was above 16 µM.

For `C/C(=N\NC(=O)NO)c1ccc(O)cc1`, the pIC50 in test [1], in test [2], in test [3] and in test [4] was below 3.30 in each case. Further, the MIC90 in test [1], in test [2], in test [3] and in test [4] was above 500 µM throughout.

`O=C(NO)N/N=C/c1ccc(O)cc1`: the “Ratio IC50” value in test [5] was found to be 0.4. The pIC50 in test [1] was below 3.60; in test [2], below 3.60; in test [3], 4.40; in test [4] it was 4.01. Further, the MIC90 was above 250 µM in test [1], above 250 µM in test [2], 97 µM (≈ 18.9 µg/mL) in test [3] and 146 µM (≈ 28.5 µg/mL) in test [4]. Besides, the outcome in test [6] was Active. In addition, the Ratio in test [7] was determined as 1.

In the case of `O=C(c1ccccc1)N1N=C(c2ccccc2O)C[C@H]1c1ccc(O)cc1`, the pIC50 in test [1] is below 4.80; in test [2] it was below 4.51; in test [3] it was below 4.80; in test [4], below 4.20. In addition, the MIC90 in test [1] was above 16 µM; in test [2], above 31 µM; in test [3], above 63 µM; in test [4] it was above 63 µM.

With `NC(=S)N1N=C(c2ccccc2O)C[C@H]1c1ccccc1O`, in test [5], the “Ratio IC50” value was found to be 1. Moreover, the pIC50 in test [1] was below 4.20; in test [2], 3.74; in test [3], 4.30; in test [4] it was 4.28. Besides, the MIC90 is above 63 µM in test [1], above 250 µM in test [2], 125 µM (≈ 39.2 µg/mL) in test [3] and 125 µM (≈ 39.2 µg/mL) in test [4]. Moreover, the outcome in test [6] was Active. Further, the Ratio in test [7] was determined as 1.
